Screening data as filed in PubChem BioAssay.
CHT block – inhibitors of human choline transporter CHT | CHT-expressing cells, membrane potential dye, choline response; stronger effect = lower value | B-score at 10 µM | 310,000 tested, 0.86% active | AID 488975, 2010;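 active = B-score over 3 SD under the library average, and starting fluorescence ratio not unusually high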;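 also: choline stimulus applied at its EC90 after an EC20 pre-addition; B-score computed on integrated fluorescence ratio after choline addition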
CHT PAM – CHT positive allosteric modulators, primary screen, cell-based, membrane potential dye, choline EC20 | High affinity choline transporter 1 (Homo sapiens), Q9GZV3 | CHT-expressing cells; stronger effect = higher value; LV-AA mutant CHT in HEK293 cells | AID 488977, 2010 | 310,000 tested, 0.49% active | B-score at 10 µM;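 active = initial fluorescence not abnormally high and integrated response B-score, plate-corrected, over 3 SD above library mean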
pCIP destab – p/CIP-EGFP fusion destabilizers, primary screen, fluorescence, F442A cells; Q05BA5; 16 h; decrease of EGFP signal, % at 10 µM; 290,000 tested, 0.01% active; AID 1984, 2009;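 active = EGFP signal decrease of at least 30% at 10 µM or well 3 SD below plate mean, unless failing retest; inactive = the rest, including hits failing retest or dose response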
DSG3 Ab inh – inhibitors of pemphigus antibody binding to DSG3, primary screen, biochemical, bead-based, flow cytometry, scFv-GFP; AID 588358, 2011; 310,000 tested, 0.48% active; DSG3-coupled beads, scFv-anti-DSG3-GFP binding; stronger effect = lower value; binding (percent of control), % at 10 µM;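 active = binding more than 3 SD below its plate's average and above zero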;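 also: hits lower antibody fragment binding to DSG3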
Target sequence (P32926 whole entry, looked up, the tested form may be a part): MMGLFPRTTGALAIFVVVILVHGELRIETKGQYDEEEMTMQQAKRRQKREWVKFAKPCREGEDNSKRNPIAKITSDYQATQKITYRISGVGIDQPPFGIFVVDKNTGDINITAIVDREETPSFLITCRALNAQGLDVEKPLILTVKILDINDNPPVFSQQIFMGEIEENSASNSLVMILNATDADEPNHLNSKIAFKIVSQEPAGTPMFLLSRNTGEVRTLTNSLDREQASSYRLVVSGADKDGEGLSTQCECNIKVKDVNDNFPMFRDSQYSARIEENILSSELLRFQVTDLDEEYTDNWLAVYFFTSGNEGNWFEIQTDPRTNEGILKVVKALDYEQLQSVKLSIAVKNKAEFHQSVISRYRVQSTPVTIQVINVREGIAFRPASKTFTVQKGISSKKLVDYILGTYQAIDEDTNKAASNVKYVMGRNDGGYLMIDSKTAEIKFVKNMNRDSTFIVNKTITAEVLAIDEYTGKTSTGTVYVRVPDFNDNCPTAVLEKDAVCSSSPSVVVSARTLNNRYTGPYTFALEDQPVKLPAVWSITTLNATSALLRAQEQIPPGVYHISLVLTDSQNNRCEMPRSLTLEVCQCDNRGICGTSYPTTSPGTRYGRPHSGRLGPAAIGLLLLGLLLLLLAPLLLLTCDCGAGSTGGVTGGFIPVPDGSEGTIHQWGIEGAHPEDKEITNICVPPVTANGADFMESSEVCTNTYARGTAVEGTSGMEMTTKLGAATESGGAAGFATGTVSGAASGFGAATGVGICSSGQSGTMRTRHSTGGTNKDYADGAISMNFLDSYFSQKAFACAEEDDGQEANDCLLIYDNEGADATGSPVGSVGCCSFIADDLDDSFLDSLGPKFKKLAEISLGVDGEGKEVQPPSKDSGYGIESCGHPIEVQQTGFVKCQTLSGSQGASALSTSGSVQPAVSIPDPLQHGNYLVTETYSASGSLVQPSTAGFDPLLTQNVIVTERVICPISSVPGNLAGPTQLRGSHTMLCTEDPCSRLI
GPR7 antag – GPR7 receptor antagonists, primary screen, cell-based, fluorescence, single concentration. Neuropeptides B/W receptor type 1 (Homo sapiens), P48145. GPR7-expressing cells, fluorescence antagonist assay. AID 1861, 2009. inhibition, % at 4.4 µM. 290,000 tested, 1.1% active; in the data active = inhibition above about 16%, passing the limit was not always enough;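 also: cells stimulated with the agonist NPW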
T cell modulator – modulators of CD8 T cell-vesicle binding, primary screen, mouse 2C CD8+ T cells, flow cytometry; 330,000 tested, 0.068% active; 2C CD8+ T cell-vesicle binding; stronger effect = lower value; response (vesicle binding), % at 7 µM;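 active = response, share of CD8 T cells binding vesicles, and their 90th percentile fluorescence all below set limits, cut at about 80% in these data, passing the limit was not always enough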;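 also: values below 100% mean blocked vesicle binding to the CD8+ T cells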
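incubation = binding step 1.5 h, 37 °C, antibody labelling 20 min, ice | test system = 2C mouse CD8+ T cells | read-out basis = percent CD8+ FL2 mean versus row control | controls = Peptide-free naked vesicles (low) and QL9 vesicles with 0.7% DMSO vehicle (high) | detection = flow cytometry of vesicle-bound cells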
CHT block conf – CHT inhibitors, confirmation, cell-based, membrane potential dye, duplicate. shares compounds with CHT block. CHT-expressing cells, choline membrane potential dye; LV-to-AA substituted CHT, HEK293 cells. CHT activity remaining % of control (stronger effect = lower value), % at 10 µM. 2,400 tested, 70% active;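 active = choline transporter activity left, mean of duplicates at 10 µM, below buffer-only control mean minus 3 SD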;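 also: depolarization triggered by choline at its EC90 following an EC20 pre-addition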
HEK293 MPD ctr – membrane potential effects in parental HEK293, counter-screen for CHT inhibitor project, cell-based, membrane potential dye | 2,400 tested, 4% active | membrane potential ratio readout (active if shifted either direction beyond buffer ±3SD; no single direction) at 10 µM | shares compounds with CHT block | choline response; active = decrease or increase beyond buffer ±3SD | AID 493222, 2011;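 also: parental cells lack the transporter so any hit is non-specific; ratio is peak minus trough fluorescence over baseline after EC90 choline challenge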
Of the large screens only hits and unclear results are named; the others gave an inactive call (follow-up assays come after a bar, where shown). Shown are actives, neighbours in structure and some others; about 2.3% of the full set was active somewhere.

CC1CCN(S(=O)(=O)c2ccc3c(c2)c(=O)c(C(=O)NC2CCCC2)cn3C)CC1	CHT block -7.31 | CHT block conf 52.0% | HEK293 MPD ctr inactive
Cc1ccc(NC(=O)CSCC(=O)N(C)Cc2c(F)cccc2Cl)cc1	none (no result: CHT block, CHT PAM, pCIP destab, GPR7 antag, T cell modulator)
Cc1ccc(C(=O)N2CCN(C/C=C/c3ccccc3)CC2)cc1S(=O)(=O)N1CCOCC1	none (no result: CHT block, CHT PAM, pCIP destab, GPR7 antag, T cell modulator)
COCCN(C(=O)COC(=O)C1(C)CC1(Cl)Cl)c1c(N)n(Cc2ccccc2)c(=O)[nH]c1=O (centres undefined)	none
CCNc1c2c3c(cccc3n(C)c1=O)C(=O)c1ccccc1-2	none (no result: DSG3 Ab inh)
S=c1nc(-c2sccc2OCc2ccc(Cl)cc2Cl)[nH][nH]1	CHT block -5 | CHT block conf 70% | HEK293 MPD ctr inactive
COc1ccc(C(=O)OCC(=O)c2ccco2)cc1[N+](=O)[O-]	none (no result: CHT block, CHT PAM, pCIP destab, GPR7 antag, T cell modulator)
CN(C)CCn1c(=S)[nH]c2ccccc2c1=O	CHT block -7.9 | CHT block conf 28% | HEK293 MPD ctr inactive
CC(C)=CCN1CCN(Cc2cn(C(C)C)c3ccccc23)CC1CCO (centres undefined)	CHT block -5 | CHT block conf 40% | HEK293 MPD ctr inactive
CC1=C(C(=O)Nc2cccc(C(=O)NC3CCCC(C)C3C)c2)SCCO1 (centres undefined)	CHT block -5.6 | CHT block conf 57% | HEK293 MPD ctr inactive
Cc1ccc(CNCCCn2cnc(C(=O)Nc3ccc(C)c(C)c3)n2)o1	none (no result: CHT block, CHT PAM, pCIP destab, GPR7 antag, T cell modulator)
CCC1=NN2C(=N)/C(=C\c3ccc(SCc4ccco4)o3)C(=O)N=C2S1	CHT block -5.3 (no result: DSG3 Ab inh) | CHT block conf inactive | HEK293 MPD ctr inactive
CC(C)N1C(=O)C(=O)N(CC(=O)N2c3ccccc3CC2C)C1=O (centres undefined)	none (no result: CHT block, CHT PAM, pCIP destab, GPR7 antag, T cell modulator)
CC(C)(C)C(=O)Oc1cccc(Nc2ncnc3ccccc23)c1	CHT block -5 | CHT block conf 61% | HEK293 MPD ctr inactive
COc1cc(C(=O)NCC(c2cccs2)N2CCOCC2)cc(Br)c1OCc1ccccc1 (centres undefined)	DSG3 Ab inh inconclusive (no result: CHT block, CHT PAM, pCIP destab, GPR7 antag)
CC1CCCCC1NC(=O)c1ccc(S(=O)(=O)NCC2CCCO2)cc1 (centres undefined)	CHT block -12 | CHT block conf 11% | HEK293 MPD ctr inactive
CC#CCOCC1CNC(=O)O1 (centres undefined)	none (no result: CHT block, CHT PAM, pCIP destab, GPR7 antag, T cell modulator)
COC(=O)c1cncn1Cc1ccccc1	none (no result: CHT block, CHT PAM, pCIP destab, GPR7 antag, T cell modulator)
CCn1cc(C(=O)N2CCCCC2)c(=O)c2cc(S(=O)(=O)N3CCC(C)CC3)ccc21	CHT block -6.17 | CHT block conf 33.7% | HEK293 MPD ctr inactive
COc1ccc(S(=O)(=O)N2CCN(CCc3ccccc3)CC2)c(OC)c1	CHT block -5.5 | CHT block conf 48% | HEK293 MPD ctr inactive
COc1ccnc(N2CCN(c3ccccc3)CC2)c1C#N	CHT block -8.33 | CHT block conf inactive | HEK293 MPD ctr inactive
O=[N+]([O-])c1cc(-c2ncccn2)c([N+](=O)[O-])s1	CHT block -6.3 | CHT block conf 48% | HEK293 MPD ctr inactive
COc1ccccc1-n1c(SCC(N)=O)nc2c(c1=O)SCC2	none
CCN1C[C@@H]2[C@@H]3C(=O)N(Cc4ccccc4)C(=O)[C@@H]3[C@](C)(C1=O)N2C(=O)c1ccc(C(F)(F)F)cc1	none (no result: CHT block, CHT PAM, pCIP destab, GPR7 antag, T cell modulator)
NC(=N\N=CCc1ccccc1)/C(N)=N/N=CCc1ccccc1	none (no result: CHT block, CHT PAM, pCIP destab, GPR7 antag, T cell modulator)
